Results published in ChEMBL document CHEMBL3774328, “Optimization by Molecular Fine Tuning of Dihydro-β-agarofuran Sesquiterpenoids as Reversers of P-Glycoprotein-Mediated Multidrug Resistance” (J Med Chem, 2016).

How the values were obtained:
[1] = biological target: T1, ATP-dependent translocase ABCB1 (Homo sapiens, UniProt P08183); assay: Inhibition of human MDR1 expressed in mouse NIH/3T3 cells assessed as inhibition of daunomycin efflux incubated for 30 mins by flow cytometry; assay type: cell-based, NIH3T3
T1 sequence (P08183 whole entry): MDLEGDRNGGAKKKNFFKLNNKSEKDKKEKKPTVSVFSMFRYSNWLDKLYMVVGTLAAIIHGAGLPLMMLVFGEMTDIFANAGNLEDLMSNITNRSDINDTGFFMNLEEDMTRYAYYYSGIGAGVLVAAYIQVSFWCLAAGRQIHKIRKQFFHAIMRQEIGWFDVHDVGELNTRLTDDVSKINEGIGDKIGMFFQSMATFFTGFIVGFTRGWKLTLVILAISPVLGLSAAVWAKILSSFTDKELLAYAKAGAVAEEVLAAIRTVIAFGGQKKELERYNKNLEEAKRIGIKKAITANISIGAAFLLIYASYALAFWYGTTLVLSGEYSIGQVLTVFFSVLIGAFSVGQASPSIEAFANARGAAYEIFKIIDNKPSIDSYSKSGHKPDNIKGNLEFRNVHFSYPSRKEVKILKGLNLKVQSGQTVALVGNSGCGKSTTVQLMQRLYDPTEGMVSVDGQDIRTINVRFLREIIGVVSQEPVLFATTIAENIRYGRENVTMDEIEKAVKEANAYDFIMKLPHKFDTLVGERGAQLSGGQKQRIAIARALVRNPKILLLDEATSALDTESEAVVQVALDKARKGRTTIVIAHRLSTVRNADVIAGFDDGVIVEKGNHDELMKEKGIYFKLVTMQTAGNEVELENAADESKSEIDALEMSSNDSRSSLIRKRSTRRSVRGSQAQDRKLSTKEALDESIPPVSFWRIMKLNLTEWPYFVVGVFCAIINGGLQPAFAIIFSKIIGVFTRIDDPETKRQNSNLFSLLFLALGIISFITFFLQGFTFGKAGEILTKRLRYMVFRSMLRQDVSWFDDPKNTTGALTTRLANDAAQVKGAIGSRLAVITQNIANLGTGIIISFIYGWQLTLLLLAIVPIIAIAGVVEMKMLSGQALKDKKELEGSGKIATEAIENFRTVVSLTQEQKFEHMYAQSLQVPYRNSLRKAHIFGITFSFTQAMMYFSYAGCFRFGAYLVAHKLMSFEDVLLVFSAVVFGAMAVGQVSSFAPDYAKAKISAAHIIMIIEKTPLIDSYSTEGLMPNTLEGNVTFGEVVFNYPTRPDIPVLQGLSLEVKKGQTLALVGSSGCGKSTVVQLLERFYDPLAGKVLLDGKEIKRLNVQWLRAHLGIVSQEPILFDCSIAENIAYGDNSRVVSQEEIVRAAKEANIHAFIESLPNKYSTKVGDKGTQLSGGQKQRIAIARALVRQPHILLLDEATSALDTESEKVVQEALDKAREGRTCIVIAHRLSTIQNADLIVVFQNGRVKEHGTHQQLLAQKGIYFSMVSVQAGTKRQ
Procedure, shortened: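 Ki for DNM efflux. MDR1-G185 NIH-3T3 cells were incubated 30 min at 37 °C with DNM (2 μM) and varying compound concentrations, then read by flow cytometry. Fluorescence was converted to % P-gp inhibition, normalized to cells treated with 5 mM sodium orthovanadate (100%). Ki was fitted from I = (Imax × S)/(Ki + S). Mean ± SD of three independent experiments in triplicate.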

[2] = Intrinsic cytotoxicity against mouse NIH/3T3 cells transfected with human MDR1 by MTT assay; assay type: ADME, cell-based, NIH3T3
Procedure, shortened: (§1)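 Intrinsic cytotoxicity was measured by MTT in parental NIH-3T3 and MDR1-G185 cells. CC50 came from a four-parameter logistic fit. The top tested concentration was 60 μM, limited by DMSO toxicity, and growth at 60 μM is given as % of untreated control. Mean ± SD of three independent experiments in duplicate.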

[3] = Intrinsic cytotoxicity against mouse NIH/3T3 cells by MTT assay; assay type: cell-based, NIH3T3; procedure, shortened: as §1
[4] = biological target: T1, ATP-dependent translocase ABCB1; assay: Inhibition of human MDR1 expressed in mouse NIH/3T3 cells assessed as reduction in daunomycin IC50 at 1 uM by MTT assay; assay type: cell-based; details: nih3t3, 1 µM
Procedure, shortened: (§2)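 Parental NIH-3T3 and MDR1-G185 cells were grown in DMEM with 10% iFBS. They were exposed to increasing DNM or VLB (up to 500 ng/mL) with or without compound at fixed 1, 3 or 10 μM. Growth was read by MTT, and IC50 came from a four-parameter logistic fit. Mean ± SD of two independent experiments in triplicate.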

[5] = biological target: T1, ATP-dependent translocase ABCB1; assay: Inhibition of human MDR1 expressed in mouse NIH/3T3 cells assessed as reduction in daunomycin IC50 at 3 uM by MTT assay; assay type: cell-based; details: nih3t3, 3 µM
Procedure, shortened: as §2, with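 “fit. Reversal index = IC50 without compound / IC50 with compound in MDR1 cells.” for “fit.”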

[6] = biological target: T1, ATP-dependent translocase ABCB1; assay: Inhibition of human MDR1 expressed in mouse NIH/3T3 cells assessed as reduction in daunomycin IC50 at 10 uM by MTT assay; assay type: cell-based; details: nih3t3, 10 µM
Procedure, shortened: as §2, with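 “fit. Reversal index = IC50 without compound / IC50 with compound in MDR1 cells.” for “fit.”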

[7] = biological target: T1, ATP-dependent translocase ABCB1; assay: Inhibition of human MDR1 expressed in mouse NIH/3T3 cells assessed as reduction in vinblastine IC50 at 1 uM by MTT assay; assay type: cell-based; details: nih3t3, 1 µM
Procedure, shortened: as §2, with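 “fit. Reversal index = IC50 without compound / IC50 with compound in MDR1 cells.” for “fit.”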

[8] = biological target: T1, ATP-dependent translocase ABCB1; assay: Inhibition of human MDR1 expressed in mouse NIH/3T3 cells assessed as reduction in vinblastine IC50 at 3 uM by MTT assay; assay type: cell-based; details: nih3t3, 3 µM
Procedure, shortened: as §2, with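 “fit. Reversal index = IC50 without compound / IC50 with compound in MDR1 cells.” for “fit.”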

[9] = biological target: T1, ATP-dependent translocase ABCB1; assay: Inhibition of human MDR1 expressed in mouse NIH/3T3 cells assessed as reduction in vinblastine IC50 at 10 uM by MTT assay; assay type: cell-based; details: nih3t3, 10 µM
Procedure, shortened: as §2, with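 “fit. Reversal index = IC50 without compound / IC50 with compound in MDR1 cells.” for “fit.”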

[10] = biological target: T1, ATP-dependent translocase ABCB1; assay: Potency index, ratio of daunomycin reversal index to compound reversal index for human MDR1 expressed in mouse NIH/3T3 cells at 1 uM; assay type: cell-based; details: nih/3t3, 1 µM
Procedure, shortened: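 Each RI comes from the MTT dose-response of DNM or VLB (up to 500 ng/mL), with or without modulator.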

[11] = Intrinsic cytotoxicity against mouse NIH/3T3 cells assessed as cell growth at 60 uM by MTT assay; assay type: cell-based, NIH3T3; details: read-out: Activity; procedure, shortened: as §1
[12] = biological target: T1, ATP-dependent translocase ABCB1; assay: Inhibition of human MDR1 expressed in mouse NIH/3T3 cells assessed as daunomycin retention at 10 uM incubated for 30 mins by flow cytometry; assay type: cell-based; set-up: scale not given: the % may be the effect or the level left; details: nih3t3, 0.5 h
Procedure, shortened: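 DNM retention by flow cytometry. MDR1-G185 NIH-3T3 cells in log phase were seeded 24 h before at 10^5 cells/well. They were incubated 30 min at 37 °C in DMEM + 10% iFBS with DNM (2 μM), with or without compound (10 μM). Cells were then washed twice in ice-cold PBS, trypsinized and read immediately for single-cell fluorescence.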

[13] = biological target: T1, ATP-dependent translocase ABCB1; assay: Potency index, ratio of vinblastine reversal index to compound reversal index for human MDR1 expressed in mouse NIH/3T3 cells at 3 uM; assay type: cell-based; details: nih/3t3, 3 µM

Structure (SMILES)	Ki [1]	CC50 [2]	CC50 [3]	fold change (FC) [4]	fold change (FC) [5]	fold change (FC) [6]	fold change (FC) [7]	fold change (FC) [8]	fold change (FC) [9]	Ratio [10]	viability at 60 µM [11]	Activity [12]	Ratio [13]
CC(=O)O[C@H]1CC[C@](C)(O)[C@]23OC(C)(C)[C@H]([C@H](OC(=O)/C=C/c4ccccc4)[C@H](OC(=O)c4ccccc4)[C@]12C)[C@H]3OC(=O)N(C)C	1.21 µM	24 µM	56.3 µM	11.8	13.9	16.3	11.2	37.7	90.2	3	–	–	–
CCC(C)C(=O)O[C@@H]1[C@H]2[C@H](OC(=O)/C=C/c3ccccc3)[C@H](OC(=O)c3ccccc3)[C@]3(C)[C@@H](OC(C)=O)CC[C@](C)(O)[C@@]13OC2(C)C (stereo partly drawn)	0.41 µM	13.2 µM	> 60 µM	–	–	–	–	–	–	–	57.3%	–	–
C=C1CC[C@H](OC(C)=O)[C@@]2(C)[C@@H](OC(=O)c3ccccc3)[C@@H](OC(=O)/C=C/c3ccccc3)[C@@H]3[C@@H](OC(=O)CCl)[C@]12OC3(C)C	–	–	–	–	–	–	–	–	–	–	–	66%	–
CC(=O)O[C@H]1CC[C@](C)(O)[C@]23OC(C)(C)[C@H]([C@H](OC(=O)/C=C/c4ccccc4)[C@H](OC(=O)c4ccccc4)[C@]12C)[C@H]3OC(=O)c1ccccc1	0.5 µM	30.6 µM	> 60 µM	6.2	10.1	17.5	13.9	33.6	126.2	–	64.1%	–	–
CCC(=O)O[C@@H]1[C@H]2[C@H](OC(=O)/C=C/c3ccccc3)[C@H](OC(=O)c3ccccc3)[C@]3(C)[C@@H](OC(C)=O)CC[C@](C)(O)[C@@]13OC2(C)C	0.54 µM	24.9 µM	> 60 µM	10.8	11.5	12.4	19.1	69	110.9	3	68.6%	–	2
CC(=O)O[C@H]1CC[C@](C)(O)[C@]23OC(C)(C)[C@H]([C@H](OC(=O)/C=C/c4ccccc4)[C@H](OC(=O)c4ccccc4)[C@]12C)[C@H]3OC(=O)CCl	1.52 µM	5.3 µM	7.4 µM	–	–	–	–	–	–	–	–	83%	–
CC(=O)O[C@H]1CC[C@@H](C)[C@]23OC(C)(C)[C@H]([C@H](OC(=O)CCc4ccccc4)[C@H](OC(=O)c4ccccc4)[C@]12C)[C@H]3O	0.4 µM	14.2 µM	> 60 µM	–	–	–	–	–	–	–	72.3%	–	–
C=C1CC[C@H](OC(C)=O)[C@@]2(C)[C@@H](OC(=O)c3ccccc3)[C@@H](OC(=O)/C=C/c3ccccc3)[C@@H]3[C@@H](O)[C@]12OC3(C)C	–	–	–	–	–	–	–	–	–	–	–	66%	–
CC(=O)O[C@H]1CC[C@]2(C)O[C@@H]3[C@H]4[C@H](OC(=O)/C=C/c5ccccc5)[C@H](OC(=O)c5ccccc5)[C@@]1(C)[C@]32OC4(C)C	0.5 µM	27.9 µM	29.4 µM	5.9	8.7	15.6	15.2	75.8	125.2	–	–	–	2
CC(=O)O[C@H]1CC[C@](C)(O)[C@]23OC(C)(C)[C@H]([C@H](OC(=O)/C=C/c4ccccc4)[C@H](OC(=O)c4ccccc4)[C@]12C)[C@H]3OC(=O)CCC(=O)OCCO	0.5 µM	29.2 µM	27.7 µM	2.6	7.5	10.6	6.5	26.8	145.9	–	–	–	–
CC(=O)O[C@H]1CC[C@](C)(OC(C)=O)[C@]23OC(C)(C)[C@H]([C@H](OC(=O)/C=C/c4ccccc4)[C@H](OC(=O)c4ccccc4)[C@]12C)[C@H]3OC(C)=O	0.52 µM	51.6 µM	> 60 µM	6.9	10.3	15.2	21.2	58.2	91.7	–	68.1%	85%	2
CC(=O)O[C@H]1CC[C@](C)(O)[C@]23OC(C)(C)[C@H]([C@H](OC(=O)/C=C/c4ccccc4)[C@H](OC(=O)c4ccccc4)[C@]12C)[C@H]3OS(C)(=O)=O	0.6 µM	31.7 µM	> 60 µM	7	11.1	16.3	18.5	86.6	149.2	–	69.1%	83%	2
CC(=O)O[C@H]1CC[C@](C)(O)[C@]23OC(C)(C)[C@H]([C@H](OC(=O)CCc4ccccc4)[C@H](OC(=O)c4ccccc4)[C@]12C)[C@H]3O	0.47 µM	30.3 µM	25.4 µM	3.3	8.1	11.6	11.1	23.6	43.8	–	–	–	–
COC(=O)CCCC(=O)O[C@@H]1[C@H]2[C@H](OC(=O)/C=C/c3ccccc3)[C@H](OC(=O)c3ccccc3)[C@]3(C)[C@@H](OC(C)=O)CC[C@](C)(O)[C@@]13OC2(C)C	0.61 µM	28.2 µM	> 60 µM	6	12.3	15.9	7.5	37.7	103.6	–	71.3%	–	–
C=C1CC[C@H](OC(C)=O)[C@@]2(C)[C@@H](OC(=O)c3ccccc3)[C@@H](OC(=O)/C=C/c3ccccc3)[C@@H]3[C@@H](OS(C)(=O)=O)[C@]12OC3(C)C	–	–	–	–	–	–	–	–	–	–	–	66%	–
CC(=O)O[C@H]1CC[C@](C)(OC(=O)CNCC(C)C)[C@]23OC(C)(C)[C@H]([C@H](OC(=O)/C=C/c4ccccc4)[C@H](OC(=O)c4ccccc4)[C@]12C)[C@H]3OC(C)=O	0.63 µM	34.6 µM	37.3 µM	10	15.1	22.2	20.6	49.1	82.9	3	–	–	–
CC(=O)O[C@H]1CC[C@](C)(O)[C@]23OC(C)(C)[C@H]([C@H](OC(=O)/C=C\c4ccccc4)[C@H](OC(=O)c4ccccc4)[C@]12C)[C@H]3OC(=O)c1cnccn1	0.42 µM	31.2 µM	> 60 µM	3.2	5.2	9	5.2	18.7	39.6	–	68.3%	–	–
CC(=O)O[C@H]1CC[C@](C)(O)[C@]23OC(C)(C)[C@H]([C@H](OC(=O)/C=C/c4ccccc4)[C@H](OC(=O)c4ccccc4)[C@]12C)[C@H]3O	0.28 µM	25.5 µM	26.1 µM	5.6	9.1	15.1	23.7	30.3	86.6	–	–	83%	–
CC(=O)O[C@H]1CC[C@](C)(O)[C@]23OC(C)(C)[C@H]([C@H](OC(=O)/C=C/c4ccccc4)[C@H](OC(=O)c4ccccc4)[C@]12C)[C@H]3OC(C)=O	0.29 µM	18.3 µM	26.3 µM	–	–	–	–	–	–	–	–	83%	–
